From ChEMBL document CHEMBL5357045, “Development of pharmacophore models for AcrB protein and the identification of potential adjuvant candidates for overcoming efflux-mediated colistin resistance” (2024)
≈ marks a conversion by molar mass, not a printed value. Calls of active or inactive are those of the source.

Tests used:
Escherichia coli [1] = test: Antibacterial activity against Escherichia coli; assay type: functional
Morganella morganii [2] = test: Bacteriostatic activity against Morganella morganii UM869 incubated for 24 hrs by time-kill assay; assay type: functional, organism-based
Method in brief: (§1)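 Log-phase cultures (~5×10^6 CFU mL−1) in cation-adjusted Mueller–Hinton broth at 37 °C are given drugs alone or combined at ¼ MIC; untreated growth is the control. At 0, 4, 8, 12 and 24 h, samples are diluted […] in 0.7% NaCl, 100 µL is plated on Mueller–Hinton agar overnight at 37 °C, and colonies are counted. Three repeats, mean reported.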

Morganella morganii [3] = test: Antibacterial activity against Morganella morganii UM869 incubated for 16 to 18 hrs by broth microdilution method; assay type: functional; details: time 16-18 hrs
Method in brief: (§2)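 CLSI broth microdilution in cation-adjusted Mueller–Hinton broth, inoculum 5×10^5 CFU mL−1. Ranges tested: colistin 1024–2 μg mL−1, CCCP 80–1 μg mL−1, argatroban 1024–2 μg mL−1. Incubation is 37 °C for 16–18 h. Growth is visualized with triphenyl tetrazolium chloride, and the MIC is interpreted by CLSI breakpoint criteria.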

Morganella morganii [4] = test: Antibacterial activity against Morganella morganii UM573 assessed as efflux pump inhibition by measuring mean fluorescence intensity incubated for 30 mins by EtBr staining based assay; assay type: functional, organism-based
Method in brief: (§3)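 Isolates grown in LB broth and adjusted to 0.5 McFarland. Cultures with no drug, CCCP or test agent (fraction of each agent's MIC per isolate) were shaken 30 min at 37 °C, then swabbed cartwheel-style onto TSA plates containing EtBr 2.5 mg L⁻¹ and incubated 18 h at 37 °C. Swab fluorescence was imaged and mean intensity compared by Student's t-test. K. pneumoniae ATCC13882 and SDL79 served as controls.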

Klebsiella pneumoniae [5] = test: Synergistic antibacterial activity against Klebsiella pneumoniae UK48 in presence of colistin by checkerboard assay; assay type: functional
Method in brief: (§4)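 Checkerboard run in triplicate in cation-supplemented Mueller–Hinton broth. Colistin 512 to 1 µg mL−1 is crossed with argatroban 256 to 2 µg mL−1. Inoculum is ~5–6×10^5 CFU mL−1, incubated 37 °C for 24 h. ΣFIC = C_A/MIC_A + C_B/MIC_B, where C is each drug's concentration in combination at the MIC well.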

Klebsiella pneumoniae [6] = test: Antibacterial activity against Klebsiella pneumoniae UK48 incubated for 16 to 18 hrs by broth microdilution method; assay type: functional; details: time 16-18 hrs; method in brief: as §2
Morganella morganii [7] = test: Synergistic antibacterial activity against Morganella morganii UM573 in presence of colistin by checkerboard assay; assay type: functional; method in brief: as §4
Klebsiella pneumoniae [8] = test: Bacteriostatic activity against Klebsiella pneumoniae UK48 incubated for 24 hrs by time-kill assay; assay type: functional, organism-based; method in brief: as §1
Morganella morganii [9] = test: Antibacterial activity against Morganella morganii UM869 assessed as efflux pump inhibition by measuring mean fluorescence intensity incubated for 30 mins by EtBr staining based assay; assay type: functional, organism-based; method in brief: as §3
Morganella morganii [10] = test: Antibacterial activity against Morganella morganii UM573 incubated for 16 to 18 hrs by broth microdilution method; assay type: functional; details: time 16-18 hrs; method in brief: as §2
Morganella morganii [11] = test: Bacteriostatic activity against Morganella morganii UM573 incubated for 24 hrs by time-kill assay; assay type: functional, organism-based; method in brief: as §1
Klebsiella pneumoniae [12] = test: Antibacterial activity against Klebsiella pneumoniae UK48 assessed as efflux pump inhibition by measuring mean fluorescence intensity incubated for 30 mins by EtBr staining based assay; assay type: functional, organism-based; method in brief: as §3
Morganella morganii [13] = test: Synergistic antibacterial activity against Morganella morganii UM869 in presence of colistin by checkerboard assay; assay type: functional; method in brief: as §4
Escherichia coli [14] = test: Antibacterial activity against Escherichia coli by broth dilution method; assay type: functional
Escherichia coli [15] = test: Antibacterial activity against Escherichia coli BW25113; assay type: functional
Escherichia coli [16] = test: Antibacterial activity against Escherichia coli ATCC 35218; assay type: functional
Escherichia coli [17] = test: Antibacterial activity against Escherichia coli AG100A; assay type: functional
Escherichia coli [18] = test: Antibacterial activity against Escherichia coli APEC_O2; assay type: functional

## CC1(C)Cc2c(C#N)c(SCCc3ccccc3)nc(N3CCOCC3)c2CO1
Escherichia coli [1]
  MIC: 4.05 µg/mL (≈ 9.89 µM)

## C[C@@H]1CNc2c(cccc2S(=O)(=O)N[C@@H](CCCNC(=N)N)C(=O)N2CC[C@@H](C)C[C@@H]2C(=O)O)C1
Morganella morganii [2]
  Activity: inactive
Morganella morganii [3]
  MIC: ≥ 512 µg/mL
Morganella morganii [4]
  Activity: Active
Klebsiella pneumoniae [5]
  MIC: 64 µg/mL
Klebsiella pneumoniae [6]
  MIC: ≥ 512 µg/mL
Morganella morganii [7]
  MIC: 128 µg/mL
Klebsiella pneumoniae [8]
  Activity: inactive
Morganella morganii [9]
  Activity: Active
Morganella morganii [10]
  MIC: ≥ 512 µg/mL
Morganella morganii [11]
  Activity: inactive
Klebsiella pneumoniae [12]
  Activity: Active
Morganella morganii [13]
  MIC: 128 µg/mL

## O=C(Nc1ccccc1)c1ccccc1C(=O)Nc1ccccc1
Escherichia coli [14]
  MIC: 64 µg/mL (≈ 202 µM)

## CN(C)CCC=C1c2ccccc2CCc2ccccc21 [AMITRIPTYLINE]
Escherichia coli [15]
  MIC: 444 µg/mL (≈ 1600 µM)

## C[C@H]1[C@@H](O)O[C@@H]2O[C@@]3(C)CC[C@H]4[C@H](C)CC[C@@H]1[C@@]24OO3 [ARTENIMOL]
Escherichia coli [16]
  MIC: 1020 µg/mL (≈ 3600 µM)

## C[C@H]1[C@H](OC(=O)CCC(=O)O)O[C@@H]2O[C@@]3(C)CC[C@H]4[C@H](C)CC[C@@H]1[C@@]24OO3 [ARTESUNATE]
Escherichia coli [16]
  MIC: 4100 µg/mL (≈ 10700 µM)

## N#CC(C#N)=NNc1cccc(Cl)c1 [CARBONYL CYANIDE M-CHLOROPHENYLHYDRAZONE]
Morganella morganii [2]
  Activity: Active
Morganella morganii [3]
  MIC: 20 µg/mL (≈ 97.7 µM)
Morganella morganii [4]
  Activity: Active
Klebsiella pneumoniae [6]
  MIC: 5 µg/mL (≈ 24.4 µM)
Klebsiella pneumoniae [8]
  Activity: Active
Morganella morganii [9]
  Activity: Active
Morganella morganii [10]
  MIC: 20 µg/mL (≈ 97.7 µM)
Morganella morganii [11]
  Activity: Active
Klebsiella pneumoniae [12]
  Activity: Active

## CN(C)CCCN1c2ccccc2Sc2ccc(Cl)cc21 [CHLORPROMAZINE]
Escherichia coli [15]
  MIC: 256 µg/mL (≈ 803 µM)

## O=c1c(-c2ccc(O)cc2)coc2cc(O)ccc12 [DAIDZEIN]
Escherichia coli [1]
  MIC: 16 µg/mL (≈ 62.9 µM)

## OC(c1cc(-c2ccc(C(F)(F)F)cc2)nc(C(F)(F)F)c1)C1CCCCN1 (centres undefined) [ENPIROLINE]
Escherichia coli [14]
  MIC: 20.2 µg/mL (≈ 50 µM)

## CC[C@H]1OC(=O)[C@H](C)[C@@H](O[C@H]2C[C@@](C)(OC)[C@@H](O)[C@H](C)O2)[C@H](C)[C@@H](O[C@@H]2O[C@H](C)C[C@H](N(C)C)[C@H]2O)[C@](C)(O)C[C@@H](C)C(=O)[C@H](C)[C@@H](O)[C@]1(C)O [ERYTHROMYCIN]
Escherichia coli [1]
  MIC: 367 µg/mL (≈ 500 µM)

## CC(C)=CCC/C(C)=C/CO [GERANIOL]
Escherichia coli [17]
  MIC: 64 µg/mL (≈ 415 µM)

## CC[n+]1c(-c2ccccc2)c2cc(N)ccc2c2ccc(N)cc21 [HOMIDIUM]
Escherichia coli [1]
  MIC: 512 µg/mL

## CC(=O)NC[C@H]1CN(c2ccc(N3CCOCC3)c(F)c2)C(=O)O1 [LINEZOLID]
Escherichia coli [1]
  MIC: 512 µg/mL (≈ 1520 µM)

## O=c1c2cc(O)c(O)cc2oc2cc(O)c([C@@H]3O[C@H](CO)[C@@H](O)[C@H](O)[C@H]3O)c(O)c12 [MANGIFERIN]
Escherichia coli [15]
  MIC: 512 µg/mL (≈ 1210 µM)

## O=C(Cc1cccs1)N[C@@H]1C(=O)N2C(C(=O)O)=C(/C=C/c3ccc([N+](=O)[O-])cc3[N+](=O)[O-])CS[C@H]12 [NITROCEFIN]
Escherichia coli [1]
  MIC: 1.9 µg/mL (≈ 3.68 µM)

## CC(Cc1ccc(O)c(O)c1)C(C)Cc1ccc(O)c(O)c1 (centres undefined) [NORDIHYDROGUAIARETIC ACID]
Escherichia coli [15]
  MIC: 512 µg/mL (≈ 1690 µM)

## Cc1onc(-c2ccccc2)c1C(=O)N[C@@H]1C(=O)N2[C@@H]1SC(C)(C)[C@@H]2C(=O)O [OXACILLIN]
Escherichia coli [1]
  MIC: 1020 µg/mL (≈ 2550 µM)

## O=c1[nH]c2ccccc2n1C1CCN(CCCC(c2ccc(F)cc2)c2ccc(F)cc2)CC1 [PIMOZIDE]
Escherichia coli [1]
  MIC: 92.3 µg/mL (≈ 200 µM)

## CC1=CC(=O)c2c(O)cccc2C1=O [PLUMBAGIN]
Escherichia coli [15]
  MIC: 128 µg/mL (≈ 680 µM)

## O=c1c(O)c(-c2ccc(O)c(O)c2)oc2cc(O)cc(O)c12 [QUERCETIN]
Escherichia coli [15]
  MIC: 1020 µg/mL (≈ 3390 µM)

## Nc1ccnc2ccccc12 [QUINOLIN-4-AMINE]
Escherichia coli [14]
  MIC: 14.4 µg/mL (≈ 100 µM)

## CN[C@H]1CC[C@@H](c2ccc(Cl)c(Cl)c2)c2ccccc21 [SERTRALINE]
Escherichia coli [18]
  MIC: 32 µg/mL (≈ 104 µM)

## CC(C)=CC[C@@H](O)C1=CC(=O)c2c(O)ccc(O)c2C1=O [SHIKONIN]
Escherichia coli [15]
  MIC: 256 µg/mL (≈ 888 µM)

## C[C@H]1[C@H](C)CC[C@]2(C(=O)O)CC[C@]3(C)C(=CC[C@@H]4[C@@]5(C)CC[C@H](O)C(C)(C)[C@@H]5CC[C@]43C)[C@H]12 [URSOLIC ACID]
Escherichia coli [1]
  MIC: 50 µg/mL (≈ 109 µM)
